Reference: ChEMBL document CHEMBL2331463, “Probing functional diversity in pactamycin toward antibiotic, antitumor, and antiprotozoal activity” (Bioorg Med Chem, 2013)
Values after ≈ are worked out from the molar mass of the structure shown.

Legend:
[1] = system: Staphylococcus aureus; assay: Antibacterial activity against Staphylococcus aureus ATCC 25923 after 20 hrs by broth microdilution method; format: functional; settings: ATCC 25923, 20 h
In short: (§1)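 MIC determined by standard broth microdilution following CLSI recommendations (document M07-A8).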

[2] = system: Escherichia coli; assay: Antibacterial activity against Escherichia coli ATCC 25922 after 20 hrs by broth microdilution method; format: functional; settings: ATCC 25922, 20 h; in short: as §1
[3] = system: WI-38; assay: Cytotoxicity against human WI38 cells; format: functional, cell-based; settings: for IC50: Homo sapiens, WI-38
[4] = system: Klebsiella pneumoniae; assay: Antibacterial activity against Klebsiella pneumoniae ATCC 700603 after 20 hrs by broth microdilution method; format: functional; settings: ATCC 700603, 20 h; in short: as §1
[5] = system: PC-3; assay: Cytotoxicity against human PC3 cells; format: functional, cell-based; settings: for IC50: Homo sapiens, PC-3
[6] = system: HCT-116; assay: Cytotoxicity against human HCT116 cells; format: functional, cell-based
[7] = system: Pseudomonas aeruginosa; assay: Antibacterial activity against Pseudomonas aeruginosa ATCC 27853 after 20 hrs by broth microdilution method; format: functional; settings: ATCC 27853, 20 h; in short: as §1
[8] = system: Acinetobacter baumannii; assay: Antibacterial activity against Acinetobacter baumannii clinical isolate after 20 hrs by broth microdilution method; format: functional; in short: as §1
[9] = system: Plasmodium falciparum; assay: Antimalarial activity against Plasmodium falciparum 7G8 after 72 hrs by SYBR Green-based fluorescence assay; format: functional, organism-based; settings: 7G8, 72 h
In short: (§2)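 Drug stocks were made at 10 mM in sterile distilled water and serially diluted in culture medium. These were added in quadruplicate to asynchronous P. falciparum cultures at 0.2% parasitemia and 2% hematocrit, then incubated 72 h at 37 °C. Lysis buffer containing SYBR Green I was added, followed by 1 h at room temperature in the dark. Fluorescence was read at ex 497/em 520 nm, and IC50 was obtained by nonlinear regression of logistic dose-response curves.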

[10] = system: Enterococcus faecalis; assay: Antibacterial activity against Enterococcus faecalis ATCC 29212 after 20 hrs by broth microdilution method; format: functional; settings: ATCC 29212, 20 h; in short: as §1
[11] = Cytotoxicity against human MDA231 cells; format: functional, cell-based; settings: MDA-MB-231
[12] = system: Plasmodium falciparum; assay: Antimalarial activity against Plasmodium falciparum D6 after 72 hrs by SYBR Green-based fluorescence assay; format: functional, organism-based; settings: D6, 72 h; in short: as §2
[13] = system: Plasmodium falciparum; assay: Antimalarial activity against Plasmodium falciparum Dd2 after 72 hrs by SYBR Green-based fluorescence assay; format: functional, organism-based; settings: Dd2, 72 h; in short: as §2

| Structure (SMILES) | MIC [1] [µg/mL] | MIC [2] [µg/mL] | IC50 [3] [nM] | MIC [4] [µg/mL] | IC50 [5] [nM] | IC50 [6] [nM] | MIC [7] [µg/mL] | MIC [8] [µg/mL] | IC50 [9] [nM] | MIC [10] [µg/mL] | IC50 [11] [nM] | IC50 [12] [nM] | IC50 [13] [nM] | inhibition (INH) [3] [%] | inhibition (INH) [5] [%] |
| --- | --- | --- | --- | --- | --- | --- | --- | --- | --- | --- | --- | --- | --- | --- | --- |
| CC(=O)c1cccc(N[C@H]2[C@H](N)[C@@](NC(=O)N(C)C)([C@H](C)O)[C@@](C)(O)[C@@]2(O)CO)c1 | 2 (≈ 4.71 µM) | 4 (≈ 9.42 µM) | > 1000 | 8 (≈ 18.8 µM) | 310 | 70 | 128 (≈ 302 µM) | 128 (≈ 302 µM) | 2.5 | 64 (≈ 151 µM) | 260 | < 2.5 | < 2.5 | – | – |
| CC(=O)c1cccc(N[C@H]2[C@H](N)[C@]3(NC(=O)O[C@H]3C)[C@@](C)(O)[C@@]2(O)CO)c1 | > 128 | > 128 | > 1000 | > 128 | > 1000 | > 1000 | > 128 | > 128 | > 2500 | > 128 | > 1000 | > 2500 | > 2500 | – | – |
| CCN(CC)C(=O)N[C@@]1([C@H](C)O)[C@@H](N)[C@H](Nc2cccc(C(C)=O)c2)[C@](O)(CO)[C@]1(C)O | 4 (≈ 8.84 µM) | > 128 | > 1000 | > 128 | 400 | 230 | > 128 | > 128 | 42 | 128 (≈ 283 µM) | 440 | 29 | 40 | – | – |
| CC(=O)c1cccc(N[C@H]2[C@H](N)[C@@](NC(=O)N3CCCC3)([C@H](C)O)[C@@](C)(O)[C@@]2(O)CO)c1 | 8 (≈ 17.8 µM) | 64 (≈ 142 µM) | > 1000 | 128 (≈ 284 µM) | 150 | 90 | > 128 | > 128 | 10 | 128 (≈ 284 µM) | 120 | 9 | 9 | – | – |
| CC(=O)c1cccc(N[C@H]2[C@H](N)[C@@](NC(=O)N3CCCCC3)([C@H](C)O)[C@@](C)(O)[C@@]2(O)CO)c1 | > 128 | > 128 | > 1000 | > 128 | > 1000 | > 1000 | > 128 | > 128 | 1600 | > 128 | > 1000 | > 2500 | 2000 | – | – |
| CC(=O)c1cccc(N[C@H]2[C@H](N)[C@@](NC(=O)N3CCOCC3)([C@H](C)O)[C@@](C)(O)[C@@]2(O)CO)c1 | > 128 | > 128 | > 1000 | > 128 | > 1000 | > 1000 | > 128 | > 128 | > 2500 | > 128 | > 1000 | > 2500 | > 2500 | – | – |
| C[C@H](O)[C@]1(NC(=O)N(C)C)[C@@H](N)[C@H](Nc2ccccc2)[C@](O)(CO)[C@]1(C)O | 64 (≈ 167 µM) | 32 (≈ 83.7 µM) | > 1000 | 64 (≈ 167 µM) | > 1000 | 810 | > 128 | > 128 | 18.5 | > 128 | > 1000 | 14.6 | 13.9 | – | – |
| C[C@H](O)[C@]1(NC(=O)N(C)C)[C@@H](N)[C@H](Nc2cccc(F)c2)[C@](O)(CO)[C@]1(C)O | 4 (≈ 9.99 µM) | 8 (≈ 20 µM) | > 1000 | 32 (≈ 79.9 µM) | > 1000 | 190 | > 128 | 64 (≈ 160 µM) | < 2.5 | 128 (≈ 320 µM) | > 1000 | 6.5 | 7.4 | 34 | 35 |
| COc1cccc(N[C@H]2[C@H](N)[C@@](NC(=O)N(C)C)([C@H](C)O)[C@@](C)(O)[C@@]2(O)CO)c1 | 16 (≈ 38.8 µM) | 64 (≈ 155 µM) | > 1000 | > 128 | > 1000 | 390 | > 128 | 128 (≈ 310 µM) | 19.8 | > 128 | > 1000 | 13.7 | 11.5 | – | – |
| C[C@H](O)[C@]1(NC(=O)N(C)C)[C@@H](N)[C@H](Nc2cccc(C(F)(F)F)c2)[C@](O)(CO)[C@]1(C)O | 2 (≈ 4.44 µM) | 16 (≈ 35.5 µM) | > 1000 | 128 (≈ 284 µM) | 750 | 100 | > 128 | 64 (≈ 142 µM) | < 2.5 | 64 (≈ 142 µM) | 380 | 6.7 | 3.5 | 42 | – |
| CC(=O)c1cccc(N[C@H]2[C@H](N)[C@]3(NC(=O)O[C@H]3C)[C@@](C)(O)[C@@]2(O)COC(=O)c2c(C)cccc2O)c1 [PACTAMYCATE] | > 128 | > 128 | > 1000 | > 128 | > 1000 | > 1000 | > 128 | > 128 | > 2500 | > 128 | > 1000 | > 2500 | > 2500 | – | – |
| CC(=O)c1cccc(N[C@H]2[C@H](N)[C@@](NC(=O)N(C)C)([C@H](C)O)[C@@](C)(O)[C@@]2(O)COC(=O)c2c(C)cccc2O)c1 [PACTAMYCIN] | 0.12 (≈ 0.215 µM) | 16 (≈ 28.6 µM) | > 1000 | 32 (≈ 57.3 µM) | 240 | 70 | 128 (≈ 229 µM) | 16 (≈ 28.6 µM) | 2.5 | 128 (≈ 229 µM) | 500 | < 2.5 | < 2.5 | – | – |
